From ChEMBL document CHEMBL4699574, “Discovery of Ketone-Based Covalent Inhibitors of Coronavirus 3CL Proteases for the Potential Therapeutic Treatment of COVID-19” (J Med Chem, 2020)
Values after ≈ are worked out from the molar mass of the structure shown. Active and inactive are the calls of the source. The calls are words filed in the database; no cut-off is given here.

Key:
[1] = Reversible inhibition of SARS coronavirus Urbani 3CL protease(9985 to 10902) using TAMRA-SITSAVLQSGFRKMK(DABCYL)-OH as substrate measured for 10 mins by FRET assay
In short: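 SARS CoV-1 3CLpro FRET assay; each value calculated from at least eight data points, with at least two independent determinations.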

[2] = Permeability of compound in human Caco-2 cells; type: ADME, cell-based
[3] = Half life in dog at 2 mg/kg, iv; type: ADME, organism-based, Canis lupus familiaris; details: in vivo
[4] = Metabolic stability in human liver microsomes assessed as half life; type: ADME, Microsome
[5] = Inhibition of SARS-CoV-2 3CL protease using DABCYLKTSAVLQ-SGFRKME-EDANS as peptide substrate in presence of PF-00835231 inhibitor incubated for 60 mins by FRET assay; set-up: species or system Severe acute respiratory syndrome coronavirus 2
Cathepsin B [6] = biological target: T1, Cathepsin B (Homo sapiens, UniProt P07858); experiment: Inhibition of human cathepsin B
Cathepsin B [7] = biological target: T1, Cathepsin B; experiment: Inhibition of human cathepsin B at 10 uM relative to control
Cathepsin D [8] = biological target: T2, Cathepsin D (Homo sapiens, UniProt P07339); experiment: Inhibition of human cathepsin D
Cathepsin D [9] = biological target: T2, Cathepsin D; experiment: Inhibition of human cathepsin D at 10 uM relative to control
Neutrophil elastase = Neutrophil elastase (Homo sapiens, UniProt P08246); experiment: Inhibition of human leukocyte elastase
[10] = biological target: leukocyte (neutrophil) elastase (Homo sapiens, UniProt P08246); experiment: Inhibition of human leukocyte elastase at 10 uM relative to control
[11] = Inhibition of human chymotrypsin
chymotrypsin = experiment: Inhibition of human chymotrypsin at 10 uM relative to control
Prothrombin = Prothrombin (Homo sapiens, UniProt P00734); experiment: Inhibition of human thrombin
thrombin = thrombin (Homo sapiens, UniProt P00734); experiment: Inhibition of human thrombin at 10 uM relative to control
[12] = Inhibition of human pepsin
pepsin = experiment: Inhibition of human pepsin at 10 uM relative to control
Caspase-2 [13] = biological target: T3, Caspase-2 (Homo sapiens, UniProt P42575); experiment: Inhibition of human Caspase 2
Caspase-2 [14] = biological target: T3, Caspase-2; experiment: Inhibition of human Caspase 2 at 10 uM relative to control
[15] = biological target: Human immunodeficiency virus type 1 protease (Human immunodeficiency virus 1, UniProt Q72874); experiment: Inhibition of HIV1 protease
[16] = biological target: Human immunodeficiency virus type 1 protease (Human immunodeficiency virus 1) (UniProt Q72874); experiment: Inhibition of HIV1 protease at 10 uM relative to control
[17] = Inhibition of HCV protease; set-up: species or system Hepacivirus hominis
Hepacivirus hominis = experiment: Inhibition of HCV protease at 10 uM relative to control
[18] = Inhibition of HRV protease; set-up: species or system Human rhinovirus sp.
rhinovirus B14 = experiment: Antiviral activity against Human rhinovirus 14 infected in human H1-HeLa cells assessed as reduction in virus-induced cytopathogenicity incubated for 2 to 5 days by XTT dye based analysis; type: functional, organism-based; details: Rhinovirus B
rhinovirus A16 = experiment: Antiviral activity against Human rhinovirus 16 infected in human H1-HeLa cells assessed as reduction in virus-induced cytopathogenicity incubated for 2 to 5 days by XTT dye based analysis; type: functional, organism-based; details: Rhinovirus A
[19] = test system: Human immunodeficiency virus 1; experiment: Antiviral activity against HIV-1-RF infected in human H9 cells assessed as reduction in virus-induced cytopathogenicity incubated for 7 days by XTT dye based analysis; type: functional, organism-based; details: Human immunodeficiency virus 1, RF, H9, 168 h
Hepatitis C virus = experiment: Antiviral activity against Hepatitis C virus replicon infected in human Huh-7 cells assessed as reduction in viral RNA synthesis measured after 24 to 72 hrs by Trizol reagent based RT-PCR analysis; type: functional, organism-based, Hepacivirus hominis
Human betaherpesvirus 5 = experiment: Antiviral activity against Human cytomegalovirus AD169 infected in human MRC5 cells assessed as reduction in viral replication measured after 5 days by ELISA; type: functional, cell-based; details: Human betaherpesvirus 5, AD169, MRC5, 120 h
SARS-CoV = experiment: Antiviral activity against SARS COV-1 infected in monkey Vero 76 cells assessed as reduction in virus-induced cytopathic effect measured after 66 hrs in presence of p-glycoprotein inhibitor CP100356 by neutral red method or cell titer glo-based luminescence assay; type: functional, organism-based; details: Severe acute respiratory syndrome-related coronavirus, Vero 76, 66 h
In short: (§1)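 P-glycoprotein transport inhibitor CP-100356 co-dosed at a fixed 0.5 µM throughout a full dose-response of the test inhibitor in the antiviral cytopathic assay.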

Human coronavirus 229E [20] = experiment: Antiviral activity against Human coronavirus 229E infected in human MRC5 cells assessed as reduction in virus-induced cytopathogenicity incubated for 4 days in presence of p-glycoprotein inhibitor CP100356 by XTT dye based assay; type: functional, organism-based; details: time 4.0 day; in short: as §1
[21] = Aqueous solubility of compound in 2.5% w/v SBECD, pH 7.4 5 mM phosphate buffer, made isotonic with 4.25% dextrose formulation; type: physicochemical; details: 2.5% w/v SBECD in phosphate buffer, dose 4.6 mg/ml
[22] = Aqueous solubility of compound in 2.5% w/v SBECD, pH 7.4 5 mM citrate buffer, made isotonic with 4.25% dextrose formulation; type: physicochemical; details: 2.5% w/v SBECD in citrate buffer
[23] = Volume of distribution at steady state in rat at 2 mg/kg, iv; type: ADME, organism-based; details: in vivo
[24] = Half-life in rat at 2 mg/kg, iv; type: ADME, organism-based; details: in vivo
[25] = AUC in rat at 2 mg/kg, iv; type: ADME, organism-based; set-up: dose 2 mg/kg; details: in vivo
[26] = Clearance in dog at 2 mg/kg, iv; details: in vivo
[27] = Volume of distribution at steady state in dog at 2 mg/kg, iv; type: ADME, organism-based, Canis lupus familiaris; details: in vivo, read-out: Vdss
[28] = AUC in dog at 2 mg/kg, iv; type: ADME, organism-based, Canis lupus familiaris; set-up: dose 2 mg/kg; details: in vivo
[29] = Volume of distribution at steady state in monkey at 4 mg/kg, iv; type: ADME, organism-based, Macaca mulatta; details: rhesus monkey, in vivo
[30] = Half-life in monkey at 4 mg/kg, iv; type: ADME, organism-based, Macaca mulatta; details: rhesus monkey, in vivo
[31] = AUC in monkey at 4 mg/kg, iv; type: ADME, organism-based, Macaca mulatta; set-up: dose 4 mg/kg; details: rhesus monkey, in vivo
[32] = Aqueous solubility of compound in 2.5% w/v HPCD formulation; type: physicochemical; details: 2.5% w/v HPCD in water
[33] = Inhibition of Human coronavirus 229E protease
[34] = Cytotoxicity against human MRC5 cells assessed as reduction in cell viability incubated for 4 days by XTT dye based assay; details: time 4 day
[35] = Cytotoxicity against human H1-HeLa cells assessed as reduction in cell viability measured after 2 to 5 days by XTT assay; type: cell-based; details: time 2-5 day
[36] = Cytotoxicity against human H9 cells assessed as reduction in cell viability incubated for 7 days by XTT dye based analysis; details: time 7 day
[37] = Cytotoxicity against human HuH-7 cells assessed as reduction in cell viability; type: cell-based
[38] = Cytotoxicity against human MRC5 cells assessed as reduction in cell viability after 1 to 5 days by XTT dye based assay; details: time 1-5 day
[39] = Cytotoxicity against African green monkey Vero 76 cells measured after 66 hrs by neutral red method or cell titer glo-based luminescence assay; details: chlorocebus sabaeus
Human coronavirus 229E [40] = experiment: microbe, parasite or virus in culture; details: MRC5, 96 h

T3 sequence (P42575 170-325 limits assumed): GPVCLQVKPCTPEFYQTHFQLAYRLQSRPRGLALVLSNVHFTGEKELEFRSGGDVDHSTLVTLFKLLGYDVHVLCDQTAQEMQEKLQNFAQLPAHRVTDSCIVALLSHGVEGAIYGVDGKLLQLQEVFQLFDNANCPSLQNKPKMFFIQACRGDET
T3 sequence (P42575 334-452 limits assumed): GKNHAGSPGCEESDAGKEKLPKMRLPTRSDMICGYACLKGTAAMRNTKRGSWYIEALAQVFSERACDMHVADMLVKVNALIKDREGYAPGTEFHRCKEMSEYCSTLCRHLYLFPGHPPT
T2 sequence (P07339 65-162 limits assumed): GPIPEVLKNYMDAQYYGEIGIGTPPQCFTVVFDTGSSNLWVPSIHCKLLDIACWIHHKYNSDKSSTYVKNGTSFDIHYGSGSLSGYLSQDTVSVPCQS
T2 sequence (P07339 169-412 limits assumed): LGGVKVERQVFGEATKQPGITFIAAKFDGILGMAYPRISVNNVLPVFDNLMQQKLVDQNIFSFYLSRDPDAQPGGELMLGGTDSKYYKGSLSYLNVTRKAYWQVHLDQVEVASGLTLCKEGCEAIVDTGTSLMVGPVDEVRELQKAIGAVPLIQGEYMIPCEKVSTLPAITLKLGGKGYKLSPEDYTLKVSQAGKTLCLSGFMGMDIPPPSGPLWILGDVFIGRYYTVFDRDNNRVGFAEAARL
Chain of Neutrophil elastase (P08246 whole entry): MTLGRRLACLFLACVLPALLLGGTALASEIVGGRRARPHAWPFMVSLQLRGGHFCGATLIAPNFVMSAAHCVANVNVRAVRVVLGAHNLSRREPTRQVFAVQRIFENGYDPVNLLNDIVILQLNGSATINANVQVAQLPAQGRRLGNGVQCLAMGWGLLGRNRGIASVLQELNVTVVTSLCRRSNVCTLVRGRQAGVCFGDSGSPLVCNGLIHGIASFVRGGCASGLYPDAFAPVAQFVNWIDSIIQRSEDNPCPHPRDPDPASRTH
Chain of leukocyte (neutrophil) elastase (P08246 whole entry): as above

With `COc1cccc2[nH]c(C(=O)N[C@@H](CC(C)C)C(=O)N[C@@H](C[C@@H]3CCNC3=O)C(=O)CO)cc12` [PF-00835231] the IC50 [1] was 0.004 µM, the permeability [2] was “Impermeable” and the half-life [3] was 1.3 h. It also gave a half-life [4] of 1.78 h, an IC50 [5] of 0.00027 µM and an IC50 (Cathepsin B [6]) of 1.3 µM. For the same compound, the inhibition at 10 µM (Cathepsin B [7]) was 93%, the IC50 (Cathepsin D [8]) was > 10 µM and the inhibition at 10 µM (Cathepsin D [9]) was 3%. For the same compound, the IC50 (Neutrophil elastase) was > 10 µM, the inhibition at 10 µM [10] was -31% and the IC50 [11] was > 10 µM. The inhibition at 10 µM (chymotrypsin) was 8%, the IC50 (Prothrombin) was > 10 µM and the inhibition at 10 µM (thrombin) was -28%. The IC50 [12] was > 10 µM, the inhibition at 10 µM (pepsin) was -2% and the IC50 (Caspase-2 [13]) was > 10 µM. The inhibition at 10 µM (Caspase-2 [14]) was -20%, the IC50 [15] was > 10 µM and the inhibition [16] was 0%. For the same compound, the IC50 [17] was > 10 µM, the inhibition (Hepacivirus hominis) was 16% and the IC50 [18] was 1.7 µM. For the same compound, the EC50 (rhinovirus B14) was > 100 µM, the EC50 (rhinovirus A16) was > 100 µM and the EC50 [19] was > 32 µM. For the same compound, the EC50 (Hepatitis C virus) was > 320 µM, the EC50 (Human betaherpesvirus 5) was > 100 µM and the EC50 (SARS-CoV) was 1.1 µM. The Activity (Human coronavirus 229E [20]) was “Active”, the solubility [21] was 4600 µg/mL (≈ 9.73 mM) and the solubility [22] was 4600 µg/mL (≈ 9.73 mM). It also gave a Vdss [23] of 1.2 L/kg, a t1/2 [24] of 1 min and an AUC [25] of 1200 ng·h/mL. For the same compound, the clearance [26] was 10.5 mL/min/kg, the Vd [27] was 0.4 L/kg and the AUC [28] was 3800 ng·h/mL. For the same compound, the Vdss [29] was 0.6 L/kg, the t1/2 [30] was 1.6 min and the AUC [31] was 3800 ng·h/mL. The solubility [32] was 6600 µg/mL (≈ 14 mM), the IC50 [33] was 0.004 µM and the CC50 at 96 h [34] was > 40 µM. For the same compound, the CC50 [35] was > 1260 µM, the CC50 at 168 h [36] was > 32 µM and the CC50 [37] was > 320 µM. The CC50 [38] was > 100 µM, the CC50 at 66 h [39] was 452 µM and the EC50 (Human coronavirus 229E [40]) was 0.009 µM.
